In PMC8865217 (Journal of natural products, 2021):
Converted amounts (≈) assume the structure as drawn.

Key:
Interconversion = assay type: physicochemical; settings: for Relative stability among diastereomers/epimers: hemiaminal equilibrium
M. tuberculosis [1] = settings: previous study; cited from earlier work
[2] = target: Mycobacterial ClpC1 FL (full-length protein) (Mycobacterium tuberculosis, UniProt P9WPC9); assay: Binding affinity to full-length ClpC1 by surface plasmon resonance; settings: SPR, KD = kd/ka, 1:1 Langmuir model
Chain of Mycobacterial ClpC1 FL (full-length protein) (P9WPC9 whole entry, the tested form may be a part): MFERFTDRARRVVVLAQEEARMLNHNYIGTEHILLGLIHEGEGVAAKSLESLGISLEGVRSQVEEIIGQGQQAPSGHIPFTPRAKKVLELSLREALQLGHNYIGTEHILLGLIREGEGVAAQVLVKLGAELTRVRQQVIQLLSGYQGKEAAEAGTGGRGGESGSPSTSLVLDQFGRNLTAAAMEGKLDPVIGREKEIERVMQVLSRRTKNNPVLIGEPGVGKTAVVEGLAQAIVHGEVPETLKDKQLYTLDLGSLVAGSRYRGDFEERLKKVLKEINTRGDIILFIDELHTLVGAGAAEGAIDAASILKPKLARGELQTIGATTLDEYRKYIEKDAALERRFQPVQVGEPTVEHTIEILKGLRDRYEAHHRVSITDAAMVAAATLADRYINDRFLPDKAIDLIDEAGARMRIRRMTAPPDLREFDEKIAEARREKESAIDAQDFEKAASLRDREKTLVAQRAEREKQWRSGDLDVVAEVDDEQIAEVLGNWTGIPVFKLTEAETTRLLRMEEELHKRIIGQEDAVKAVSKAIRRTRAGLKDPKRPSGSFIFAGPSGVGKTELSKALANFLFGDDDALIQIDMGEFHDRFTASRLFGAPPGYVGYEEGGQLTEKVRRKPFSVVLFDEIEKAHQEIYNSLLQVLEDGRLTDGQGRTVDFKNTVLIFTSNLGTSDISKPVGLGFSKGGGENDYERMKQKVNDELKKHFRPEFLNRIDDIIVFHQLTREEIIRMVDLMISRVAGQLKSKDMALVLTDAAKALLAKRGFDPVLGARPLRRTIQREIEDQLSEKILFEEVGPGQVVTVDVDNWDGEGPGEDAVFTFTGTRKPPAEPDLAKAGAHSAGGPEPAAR
Outline: (§1)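 Association (ka) and dissociation (kd) rate constants came from a global fit of double-referenced SPR data to a 1:1 Langmuir model, and KD was calculated as kd/ka. The same procedure was used for the mycobacterial ClpC1 N-terminal domain and for the full-length protein.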

[3] = target: Mycobacterial ClpC1-NTD (caseinolytic protein C1 N-terminal domain) (Mycobacterium tuberculosis, UniProt P9WPC9); assay: Binding affinity to ClpC1-NTD by surface plasmon resonance; settings: SPR, KD = kd/ka, 1:1 Langmuir model
Chain of Mycobacterial ClpC1-NTD (caseinolytic protein C1 N-terminal domain) (P9WPC9 2-144): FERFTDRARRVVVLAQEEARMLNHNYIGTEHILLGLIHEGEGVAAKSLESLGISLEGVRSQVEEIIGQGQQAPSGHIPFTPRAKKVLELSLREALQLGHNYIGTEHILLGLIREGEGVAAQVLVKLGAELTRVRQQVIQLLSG
Outline: as §1

M. tuberculosis [4] = assay: MIC against M. tuberculosis, microplate Alamar Blue assay; assay type: cell-based; settings: Mycobacterium tuberculosis, read-out: MIC value (anti-Mtb)

C/C=C/C[C@@H]1NC(=O)[C@H](CC(C)C)N2C(=O)[C@H](C[C@@H](C)[C@H]2O)N(C)C(=O)[C@H](C)NC(=O)[C@H](Cc2ccc(O)c([N+](=O)[O-])c2)NC(=O)[C@H](CC(C)C)N(C)C(=O)[C@H](Cc2cn(C(C)(C)[C@H]3CO3)c3ccccc23)NC1=O [rufomycin 6]
Relative stability among diastereomers/epimers (Interconversion): more stable epimer | Conversion to rufomycin 7 (Interconversion; slow conversion under aqueous conditions): ~ 5%

C/C=C/C[C@@H]1NC(=O)[C@H](CC(C)C)N2C(=O)[C@H](C[C@H](C)[C@H]2O)N(C)C(=O)[C@H](C)NC(=O)[C@H](Cc2ccc(O)c([N+](=O)[O-])c2)NC(=O)[C@H](CC(C)C)N(C)C(=O)[C@H](Cc2cn(C(C)(C)[C@H]3CO3)c3ccccc23)NC1=O [rufomycin 4]
MIC value (anti-Mtb) (M. tuberculosis [1]): ~ 0.020 μM

C/C=C/C[C@@H]1NC(=O)[C@H](CC(C)C)N2C(=O)[C@H](C[C@@H](C)[C@@H]2O)N(C)C(=O)[C@H](C)NC(=O)[C@H](Cc2ccc(O)c([N+](=O)[O-])c2)NC(=O)[C@H](CC(C)C)N(C)C(=O)[C@H](Cc2cn(C(C)(C)[C@H]3CO3)c3ccccc23)NC1=O [rufomycin 7]
Relative stability among diastereomers/epimers (Interconversion): most unstable diastereomer | Epimerization to rufomycin 6 (Interconversion; quickly, during concentration): ~ 50%

CC=CCC1NC(=O)C(CC(C)C)N2C(=O)C(CC(C)C2OCCCC)N(C)C(=O)C(C)NC(=O)C(Cc2ccc(O)c([N+](=O)[O-])c2)NC(=O)C(CC(C)C)N(C)C(=O)C(Cc2cn(C(C)(C)C(O)CCl)c3ccccc23)NC1=O (stereo not drawn) [rufomycinSS 1]
Kd [2]: 724 nM | Kd [3]: 602 nM

CC=CCC1NC(=O)C(CC(C)C)N2C(=O)C(CC(C)C2OCCCC)N(C)C(=O)C(C)NC(=O)C(Cc2ccc(O)c([N+](=O)[O-])c2)NC(=O)C(CC(C)C)N(C)C(=O)C(Cc2cn(C(C)(C)C(O)CCl)c3ccccc23)NC1=O (stereo not drawn) [rufomycinSS 2]
Kd [2]: 29 nM | Kd [3]: 27 nM

C/C=C/C[C@@H]1NC(=O)[C@H](CC(C)C)N2C(=O)[C@H](C[C@@H](C)[C@H]2OCCCC)N(C)C(=O)[C@H](C)NC(=O)[C@H](Cc2ccc(O)c([N+](=O)[O-])c2)NC(=O)[C@H](CC(C)C)N(C)C(=O)[C@H](Cc2cn(C(C)(C)C(O)CCl)c3ccccc23)NC1=O (stereo partly drawn) [rufomycinSS 3]
MIC (M. tuberculosis [4]): 4.3 µM (≈ 4.88 µg/mL) | Kd [2]: 171 nM | Kd [3]: 211 nM
